In article PMC5481844 (Biomedical chromatography : BMC, 2015):
Read-outs that look alike come from different tables or passages of the source. Each block holds one compound with its values, some of them ahead of it.

Key:
[1] = stability in different solvents; format: physicochemical
In short: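 Remaining amount was quantified by LC-MS/MS: C18 gradient with 0.1% formic acid, positive ESI, SRM m/z 235.2/178.0, 2-amino-6-bromobenzothiazole internal standard.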

human serum albumin = human serum albumin (Homo sapiens, UniProt P02768); test: binding to human serum albumin solution by ultrafiltration; format: in vitro ADME; conditions: human serum albumin (4%) in PBS, 500 ng/mL, n = 3
Sequence of human serum albumin (P02768 25-609): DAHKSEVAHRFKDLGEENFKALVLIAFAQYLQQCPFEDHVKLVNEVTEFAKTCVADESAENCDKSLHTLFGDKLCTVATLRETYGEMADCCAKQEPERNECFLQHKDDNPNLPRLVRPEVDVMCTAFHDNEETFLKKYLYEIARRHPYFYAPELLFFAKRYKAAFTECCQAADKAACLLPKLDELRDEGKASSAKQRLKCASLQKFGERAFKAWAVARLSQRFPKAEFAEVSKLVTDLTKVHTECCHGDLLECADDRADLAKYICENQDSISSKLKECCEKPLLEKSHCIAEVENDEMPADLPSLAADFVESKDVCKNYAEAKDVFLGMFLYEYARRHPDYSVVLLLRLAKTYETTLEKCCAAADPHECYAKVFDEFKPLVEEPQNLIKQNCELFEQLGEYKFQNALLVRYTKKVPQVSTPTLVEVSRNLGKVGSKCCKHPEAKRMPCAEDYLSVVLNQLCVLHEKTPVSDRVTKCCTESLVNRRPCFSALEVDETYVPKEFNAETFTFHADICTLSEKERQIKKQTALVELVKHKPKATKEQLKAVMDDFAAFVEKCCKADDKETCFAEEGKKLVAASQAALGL
In short: (§1)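 Test compound was spiked to a final 500 ng/mL into 4% human serum albumin or 0.1% human α1-acid glycoprotein in PBS. Samples were incubated 1 h at 37 °C, then ultrafiltered through a 30 kDa cutoff device for 20 min at 13,000 g. Total and filtrate concentrations were measured by LC-MS/MS. %bound = 100×(Ctotal−Cfree)/Ctotal, with the filtrate corrected for membrane adsorption using recovery from water. n = 3.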

human plasma proteins [2] = test: plasma binding by ultracentrifugation; format: in vitro ADME; conditions: 500 ng/mL, n = 3
In short: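 Pooled human plasma was spiked with test compound in DMSO (final 500 ng/mL) and incubated 1 h at 37 °C. It was then spun at 50,000 rpm in a fixed-angle rotor for 10 h at 20 °C. The supernatant gave free and whole plasma gave total concentration, both by LC-MS/MS. %bound = 100×(Ctotal−Cfree)/Ctotal. n = 3.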

[3] = test system: human α1-acid glycoprotein; test: binding to human α1-acid glycoprotein solution by ultrafiltration; format: in vitro ADME; conditions: human α1-acid glycoprotein (0.1%) in PBS, 500 ng/mL, n = 3
In short: as §1

stability in plasma = format: in vitro ADME, human; conditions: for Measured concentration: n = 3
In short: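 Human plasma was spiked at 100 and 500 ng/mL and kept at room temperature or on ice for up to 24 h; percent remaining was taken versus freshly prepared samples. For quantitation, 50 µL plasma plus internal standard and EDTA underwent acetonitrile precipitation and centrifugation, then LC-MS/MS in SRM mode. Calibration spanned 3.9–500 ng/mL, fitted with 1/concentration weighting.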

human plasma proteins [4] = test: plasma binding by ultrafiltration; format: in vitro ADME
In short: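 Pooled human plasma was spiked with test compound in DMSO to a final 500 ng/mL; preliminary runs also used 31.25 and 3.9 ng/mL. After 1 h at 37 °C, plasma was ultrafiltered (30 kDa cutoff, 20 min, 13,000 g). Total plasma and ultrafiltrate levels were measured by LC-MS/MS. %bound = 100×(Ctotal−Cfree)/Ctotal, corrected for membrane adsorption via recovery from water. n = 3.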

[5] = acid hydrolysis also observed; ref Stariat et al., 2009; cited from earlier work
[6] = human plasma, long term (30 days at −80 °C), nominal 3.9 ng/mL
[7] = human plasma, long term (30 days at −80 °C), nominal 31.3 ng/mL
[8] = human plasma, long term (30 days at −80 °C), nominal 500.0 ng/mL
[9] = human plasma, short-term (2 h on ice), nominal 31.3 ng/mL
[10] = human plasma, short-term (2 h on ice), nominal 500.0 ng/mL
[11] = human plasma, three freeze–thaw cycles, nominal 3.9 ng/mL
[12] = human plasma, three freeze–thaw cycles, nominal 500.0 ng/mL
[13] = processed human plasma samples, autosampler for 24 h, nominal 3.9 ng/mL
[14] = processed human plasma samples, autosampler for 24 h, nominal 31.3 ng/mL
[15] = processed human plasma samples, autosampler for 24 h, nominal 500.0 ng/mL

stability in acidic buffer ([1]; 0.1 M HCl, 500 ng/mL, hydrolysis of thiosemicarbazone bond): quickly degraded
stability in PBS ([1]; PBS pH 7.2, 500 ng/mL, 24 h at 4 °C, 37 °C and room temperature): stable without degradation
stability in solvent acetonitrile ([1]; acetonitrile–water 80:20 v/v, 500 ng/mL, 24 h at 4 °C, 37 °C and room temperature): stable without degradation
stability in neutral buffer ([1]; preliminary stability studies): good stability
Percentage of bound drug by ultrafiltration (human serum albumin): 98.4
Percentage of bound drug by ultracentifugation (human plasma proteins [2]): 97.5
Percentage of bound drug by ultrafiltration [3]: 34.9
degraded in plasma (stability in plasma; 100 ng/mL, room temperature, over 24 h, vs freshly prepared samples): > 40%
stability in plasma (stability in plasma; 500 ng/mL, room temperature, up to 24 h): stable
Bias (stability in plasma; [6]): −0.01%
Measured concentration (stability in plasma; [6]): 3.9 ng/mL
Bias (stability in plasma; [7]): −2.9%
Measured concentration (stability in plasma; [7]): 30.3 ng/mL
Bias (stability in plasma; [8]): 3.2%
Measured concentration (stability in plasma; [8]): 516.4 ng/mL
Bias (stability in plasma; human plasma, short-term (2 h on ice), nominal 3.9 ng/mL): −0.4%
Bias (stability in plasma; [9]): −7.0%
Measured concentration (stability in plasma; [9]): 29.0 ng/mL
Bias (stability in plasma; [10]): −1.3%
Measured concentration (stability in plasma; [10]): 493.9 ng/mL
Bias (stability in plasma; [11]): 4.8%
Measured concentration (stability in plasma; [11]): 4.1 ng/mL
Bias (stability in plasma; human plasma, three freeze–thaw cycles, nominal 31.3 ng/mL): −10.4%
Bias (stability in plasma; [12]): 10.6%
Measured concentration (stability in plasma; [12]): 553.1 ng/mL
Bias (stability in plasma; [13]): 4.0%
Measured concentration (stability in plasma; [13]): 4.1 ng/mL
Bias (stability in plasma; [14]): 13.0%
Measured concentration (stability in plasma; [14]): 35.4 ng/mL
Bias (stability in plasma; [15]): 10.0%
Measured concentration (stability in plasma; [15]): 550.7 ng/mL
stability of plasma samples under storage conditions (stability in plasma; −80 °C for 1 month, 4 °C for 2 h, three freeze–thaw cycles, 24 h in autosampler): stable
Percentage of bound drug by ultrafiltration (human plasma proteins [4]; human plasma, 500 ng/mL, n = 3): 98.8
concentration of free ZMC1 in ultrafiltrate or ultracentrifugation supernatant (human plasma proteins [4]; plasma spiked at 31.25 and 3.9 ng/mL): below the detection limit
SMILES: CC(=NNC(=S)N1CCC1)c1ccccn1 [ZMC1, azetidinecarbothioic acid, [1-(2-pyridinyl)ethylidene] hydrazide]

SMILES: CN(C)C(=S)NN=C(c1ccccn1)c1ccccn1 [Dp44mT, di-2-pyridylketone-4,4-dimethyl-3-thiosemicarbazone]
stability in acidic buffer [5]: also observed
